Measured values gathered from unrelated publications.
Protocols differ between the studies behind these lines.
Target: High affinity nerve growth factor receptor (NTRK1, Homo sapiens, UniProt P04629)

test	conditions	remaining binding	Structure (SMILES)
binding, competition with immobilised ligand	1 µM	1.4%	O=C(c1ccc(Nc2ncc(Cl)c(-c3cc4ccccc4s3)n2)cc1)N1CCC(N2CCCC2)CC1
binding, competition with immobilised ligand	1 µM	100%	O=C(NCC1CCOCC1)c1n[nH]cc1NC(=O)c1c(F)cccc1F
binding	1 µM	85%	N[C@H]1CCN(c2nccc(-c3cnn4ncccc34)n2)C1
cell-free assay, competition with immobilised ligand	1 µM	94%	Cc1nccc(COC(=O)N2C[C@@H]3[C@@H](CNC(=O)c4ccc5[nH]nnc5c4)[C@@H]3C2)n1
binding	10 µM	9.2%	CN1CCN(c2ccc(Nc3nccc(-c4ccccc4)n3)cc2C(F)(F)F)CC1
binding	1 µM	61%	C[C@@H]1CCN(c2nccc(-c3cnn4ncccc34)n2)C1
cell-free assay, competition with immobilised ligand	5 µM	1.9%	FC(F)(F)Oc1cccc(-c2cnc3ccc(-c4ccncc4)nn23)c1
binding, competition with immobilised ligand	1 µM	69%	Nc1ncc2c(n1)-c1c([nH]c3ccc(C#CC4CC4)cc13)CCCC2
cell-free assay, competition with immobilised ligand	0.1 µM	100%	O=C(NCCCC1CCCCC1)c1ccc(CNC(=O)c2cnn(-c3ccccc3)c2C(F)(F)F)cc1
binding	1 µM	86%	F[C@@H]1CCN(c2nccc(-c3cnn4ncccc34)n2)C1
cell-free assay, competition with immobilised ligand	1 µM	76%	O=S(=O)(NC1CCC(c2cc(F)ccc2F)(S(=O)(=O)c2ccc(Cl)cc2)CC1)C(F)(F)F (stereo not shown)
binding	1 µM	68%	CN(C)c1nccc(-c2cnn3ncccc23)n1
cell-free assay, competition with immobilised ligand	1 µM	74%	CCS(=O)(=O)c1cc2cc(C[C@@](O)(CC(C)(C)c3ccc(F)cc3C(N)=O)C(F)(F)F)[nH]c2cn1
binding, competition with immobilised ligand	1 µM	92%	CNC(=O)[C@@H]1CC[C@@H](n2c(-c3ccc4cnccc4c3)nc3ccc(C(=O)NCc4cccc(C(N)=O)c4)cc32)C1
cell-free assay, competition with immobilised ligand	1 µM	100%	CC(C)(O)c1cncc(-c2nc3ccc(F)cc3n2C2CC2)c1
binding, competition with immobilised ligand	1 µM	17%	O=C(NCCCN1CCOCC1)c1ccc(Nc2ncc(Cl)c(-c3ccc(Cl)s3)n2)cc1
